We go through two proteins from ChEMBL document CHEMBL1629653, “CMY-31 and CMY-36 cephalosporinases encoded by ColE1-like plasmids” (Antimicrob Agents Chemother, 2009).

Substrate in data set [1]: CC1(C)S[C@@H]2[C@H](NC(=O)Cc3ccccc3)C(=O)N2[C@H]1C(=O)O
The following applies: Salmonella enterica subsp. enterica serovar Newport; AM17274.

Substrate in data set [2]: CO/N=C(\C(=O)N[C@@H]1C(=O)N2C(C(=O)O)=C(COC(C)=O)CS[C@H]12)c1csc(N)n1
As to conditions: Salmonella enterica subsp. enterica serovar Newport; AM17274.

Substrate in data set [3]: O=C(Cc1cccs1)N[C@@H]1C(=O)N2C(C(=O)O)=C(/C=C/c3ccc([N+](=O)[O-])cc3[N+](=O)[O-])CS[C@H]12
The following applies: Salmonella enterica subsp. enterica serovar Newport; AM17274.

Substrate in data set [4]: O=C(Cc1cccs1)N[C@@H]1C(=O)N2C(C(=O)[O-])=C(C[n+]3ccccc3)CS[C@H]12
As to conditions: Salmonella enterica subsp. enterica serovar Newport; AM17274.

Substrate in data set [5]: CC1(C)S[C@@H]2[C@H](NC(=O)Cc3ccccc3)C(=O)N2[C@H]1C(=O)O
The following applies: Salmonella enterica subsp. enterica serovar Newport; AM17274. This is another data set of the same source.

Substrate in data set [6]: O=C(Cc1cccs1)N[C@@H]1C(=O)N2C(C(=O)O)=C(/C=C/c3ccc([N+](=O)[O-])cc3[N+](=O)[O-])CS[C@H]12
The following applies: Salmonella enterica subsp. enterica serovar Newport; AM17274. The source holds these as a separate data set.

Substrate in data set [7]: O=C(Cc1cccs1)N[C@@H]1C(=O)N2C(C(=O)[O-])=C(C[n+]3ccccc3)CS[C@H]12
As to conditions: Salmonella enterica subsp. enterica serovar Newport; AM17274. The source holds these as a separate data set.

Substrate in data set [8]: CC1(C)S[C@@H]2[C@H](NC(=O)Cc3ccccc3)C(=O)N2[C@H]1C(=O)O
The experiment in a line: (§1) Activity of Klebsiella pneumoniae HP205 cephalosporinase CMY-36 by spectrophotometry. The gist of the method: (§2)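 CMY β-lactamases purified from sonicated, ultracentrifuge-clarified extracts of E. coli DH5α clones (pB-cmy36, pB-cmy2) by Q- then S-Sepharose ion exchange (>90% pure by SDS-PAGE); steady-state hydrolysis kinetics measured spectrophotometrically, CMY-2 run in parallel.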

Substrate in data set [9]: CO/N=C(\C(=O)N[C@@H]1C(=O)N2C(C(=O)O)=C(COC(C)=O)CS[C@H]12)c1csc(N)n1
The description is as §1. The gist of the method:
as §2

Substrate in data set [10]: O=C(Cc1cccs1)N[C@@H]1C(=O)N2C(C(=O)O)=C(/C=C/c3ccc([N+](=O)[O-])cc3[N+](=O)[O-])CS[C@H]12
Described as §1. The gist of the method:
as §2

Substrate in data set [11]: O=C(Cc1cccs1)N[C@@H]1C(=O)N2C(C(=O)[O-])=C(C[n+]3ccccc3)CS[C@H]12
The description is as §1. The gist of the method:
as §2

Substrate in data set [12]: CC1(C)S[C@@H]2[C@H](NC(=O)Cc3ccccc3)C(=O)N2[C@H]1C(=O)O
The experiment in a line: (§3) Ratio of Kcat to Km for Klebsiella pneumoniae cephalosporinase CMY-36 by spectrophotometry. Summed up:
as §2

Substrate in data set [13]: O=C(Cc1cccs1)N[C@@H]1C(=O)N2C(C(=O)O)=C(/C=C/c3ccc([N+](=O)[O-])cc3[N+](=O)[O-])CS[C@H]12
Described as §3. Summed up:
as §2

Substrate in data set [14]: O=C(Cc1cccs1)N[C@@H]1C(=O)N2C(C(=O)[O-])=C(C[n+]3ccccc3)CS[C@H]12
The data set is described as §3. Summed up: as §2

B1: Efflux transporter (Salmonella newport), Q3S5C3 (protein)
chain: MSWIVLLIAGLLEVVWAIGLKYTHGFTRLTPSIITIAAMIVSIAMLSWAMRTLPVGTAYAVWTGIGAVGAAITGILLLGESASPARLLSLGLIVAGIIGLKLSTH
As for B1, the Michaelis constant (Km) in data set [1] is 0.3 µM; in data set [3], 10 µM. The turnover number (kcat) in data set [1] was 7.7 s⁻¹; in data set [2], below 0.01 s⁻¹; in data set [3], 960 s⁻¹; in data set [4] it was 310 s⁻¹. Besides, the values for the kcat/Km in data set [5], in [6] and in data set [7] were 2.57e+07 M⁻¹ s⁻¹, 9.6e+07 M⁻¹ s⁻¹ and 2.1e+06 M⁻¹ s⁻¹, respectively.

B2: Class C beta-lactamase CMY-36 (Klebsiella pneumoniae), Q48435 (protein)
chain: MMKKSLCCALLLTASFSTFAAAKTEQQIADIVNRTITPLMQEQAIPGMAVAVIYQGKPYYFTWGKADIANNHPVTQQTLFELGSVSKTFNGVLGGDCIARGEIKLSDPVTKYWPELTGKQWQGIRLLHLATYTAGGLPLQIPDDVRDKAALLHFYQNWQPQWTPGAKRLYANSSIGLFGALAVKPSGMSYEEAMTRRVLQPLKLAHTWITVPENEQKDYAWGYREGKPVHVSPGQLDAEAYGVKSSVIDMARWVQANMDASHVQEKTLQQGIALAQSRYWRIGDMYQGLGWEMLNWPLKADSIINGSDSKVALAALPAVEVNPPAPAVKASWVHKTGSTGGFGSYVAFVPEKNLGIVMLANKSYPNPVRVEAAWRILEKLQ
With B2, the Michaelis constant (Km) was determined as 0.3 µM in data set [8], 7.3 µM in data set [10] and 150 µM in [11]. The kcat in [8] is 9.1 s⁻¹; in data set [9], below 0.01 s⁻¹; in [10], 910 s⁻¹; in [11], 360 s⁻¹. Besides, the kcat/Km in data set [12] came to 3.03e+07 M⁻¹ s⁻¹; in data set [13] it was 1.25e+08 M⁻¹ s⁻¹; in data set [14], 2.4e+06 M⁻¹ s⁻¹.
